# Data from ChEMBL document CHEMBL5058577, “EUbOPEN Chemogenomics Library 2 (Multiplex)” (2022).
# Test system: HEK-293T
# Assay: Multiplex assay against HEK293T
# Format: toxicity, cell-based
# Details: human
# In short: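 Values for tubulin, mitochondrial-mass and membrane-permeability phenotypes are per cents of cells with healthy nuclei. These cells were identified by CellPathfinder machine-learning gating of live cells that had been stained at seeding with Hoechst33342, BioTracker Green Microtubule Cytoskeleton Dye, MitoTracker Red and Annexin V Alexa Fluor 680 and imaged on a CQ1 microscope at 37°C and 5% CO2 after compound addition. The gating first set Hoechst high-intensity objects apart from normal cells, then split normal cells into healthy, pyknosed or fragmented nuclei, and pyknosed cells into mitotic or apoptotic.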
# [1] = 12 h, 1 µM, compound concentration 1 uM, replicate 1
# [2] = 12 h, 1 µM, compound concentration 1 uM, replicate 2
# [3] = 12 h, 10 µM, compound concentration 10 uM, replicate 1
# [4] = 12 h, 10 µM, compound concentration 10 uM, replicate 2
# [5] = 24 h, 1 µM, compound concentration 1 uM, replicate 1
# [6] = 24 h, 1 µM, compound concentration 1 uM, replicate 2
# [7] = 24 h, 10 µM, compound concentration 10 uM, replicate 1
# [8] = 24 h, 10 µM, compound concentration 10 uM, replicate 2
# [9] = 48 h, 1 µM, compound concentration 1 uM, replicate 1
# [10] = 48 h, 1 µM, compound concentration 1 uM, replicate 2
# [11] = 48 h, 10 µM, compound concentration 10 uM, replicate 1
# [12] = 48 h, 10 µM, compound concentration 10 uM, replicate 2
compound,measurement,setting,value
COCCCN1CCC(NC(=O)c2cc(Cl)c(N)c3c2OCC3)CC1 [PRUCALOPRIDE],Population Apoptotic (%),[1],22%
same,Population Fragmented Nuclei (%),[1],10%
same,Population Healthy Nuclei (%),[1],80%
same,Population Hoechst High Intensity Objects (%),[1],8%
same,Population Membrane Permeable-Phenotype (%),[1],0%
same,Population Mitochondria Different-Phenotype (%),[1],36%
same,Population Mitotic Cells (%),[1],77%
same,Population Normal (%),[1],91%
same,Population Pyknosed Nuclei (%),[1],9%
same,Population Tubulin-Different-Phenotype (%),[1],21%
same,Total Cell Count,[1],416
same,Population Apoptotic (%),[2],31%
same,Population Fragmented Nuclei (%),[2],4%
same,Population Healthy Nuclei (%),[2],82%
same,Population Hoechst High Intensity Objects (%),[2],7%
same,Population Mitochondria Different-Phenotype (%),[2],59%
same,Population Mitotic Cells (%),[2],68%
same,Population Normal (%),[2],92%
same,Population Pyknosed Nuclei (%),[2],12%
same,Population Tubulin-Different-Phenotype (%),[2],16%
same,Total Cell Count,[2],397
same,Population Apoptotic (%),[3],37%
same,Population Fragmented Nuclei (%),[3],8%
same,Population Healthy Nuclei (%),[3],74%
same,Population Hoechst High Intensity Objects (%),[3],4%
same,Population Membrane Permeable-Phenotype (%),[3],0%
same,Population Mitochondria Different-Phenotype (%),[3],59%
same,Population Mitotic Cells (%),[3],62%
same,Population Normal (%),[3],95%
same,Population Pyknosed Nuclei (%),[3],17%
same,Population Tubulin-Different-Phenotype (%),[3],43%
same,Total Cell Count,[3],421
same,Population Apoptotic (%),[4],56%
same,Population Fragmented Nuclei (%),[4],10%
same,Population Healthy Nuclei (%),[4],72%
same,Population Hoechst High Intensity Objects (%),[4],10%
same,Population Mitochondria Different-Phenotype (%),[4],75%
same,Population Mitotic Cells (%),[4],43%
same,Population Normal (%),[4],89%
same,Population Tubulin-Different-Phenotype (%),[4],35%
same,Total Cell Count,[4],261
same,Population Apoptotic (%),[5],20%
same,Population Fragmented Nuclei (%),[5],11%
same,Population Healthy Nuclei (%),[5],78%
same,Population Hoechst High Intensity Objects (%),[5],5%
same,Population Membrane Permeable-Phenotype (%),[5],1%
same,Population Mitochondria Different-Phenotype (%),[5],18%
same,Population Mitotic Cells (%),[5],79%
same,Population Normal (%),[5],94%
same,Population Pyknosed Nuclei (%),[5],10%
same,Population Tubulin-Different-Phenotype (%),[5],14%
same,Total Cell Count,[5],590
same,Population Apoptotic (%),[6],28%
same,Population Fragmented Nuclei (%),[6],8%
same,Population Healthy Nuclei (%),[6],84%
same,Population Hoechst High Intensity Objects (%),[6],4%
same,Population Membrane Permeable-Phenotype (%),[6],0%
same,Population Mitochondria Different-Phenotype (%),[6],39%
same,Population Mitotic Cells (%),[6],71%
same,Population Normal (%),[6],95%
same,Population Pyknosed Nuclei (%),[6],6%
same,Population Tubulin-Different-Phenotype (%),[6],10%
same,Total Cell Count,[6],546
same,Population Apoptotic (%),[7],28%
same,Population Fragmented Nuclei (%),[7],8%
same,Population Healthy Nuclei (%),[7],77%
same,Population Hoechst High Intensity Objects (%),[7],4%
same,Population Membrane Permeable-Phenotype (%),[7],0%
same,Population Mitochondria Different-Phenotype (%),[7],48%
same,Population Mitotic Cells (%),[7],71%
same,Population Normal (%),[7],95%
same,Population Pyknosed Nuclei (%),[7],13%
same,Population Tubulin-Different-Phenotype (%),[7],32%
same,Total Cell Count,[7],531
same,Population Apoptotic (%),[8],50%
same,Population Fragmented Nuclei (%),[8],13%
same,Population Healthy Nuclei (%),[8],73%
same,Population Hoechst High Intensity Objects (%),[8],9%
same,Population Mitochondria Different-Phenotype (%),[8],51%
same,Population Mitotic Cells (%),[8],50%
same,Population Normal (%),[8],90%
same,Population Pyknosed Nuclei (%),[8],12%
same,Population Tubulin-Different-Phenotype (%),[8],25%
same,Total Cell Count,[8],341
same,Population Apoptotic (%),[9],24%
same,Population Fragmented Nuclei (%),[9],15%
same,Population Healthy Nuclei (%),[9],76%
same,Population Hoechst High Intensity Objects (%),[9],2%
same,Population Membrane Permeable-Phenotype (%),[9],1%
same,Population Mitochondria Different-Phenotype (%),[9],16%
same,Population Mitotic Cells (%),[9],75%
same,Population Normal (%),[9],97%
same,Population Pyknosed Nuclei (%),[9],7%
same,Population Tubulin-Different-Phenotype (%),[9],11%
same,Total Cell Count,[9],1001
same,Population Apoptotic (%),[10],21%
same,Population Fragmented Nuclei (%),[10],11%
same,Population Healthy Nuclei (%),[10],81%
same,Population Hoechst High Intensity Objects (%),[10],1%
same,Population Membrane Permeable-Phenotype (%),[10],0%
same,Population Mitochondria Different-Phenotype (%),[10],15%
same,Population Mitotic Cells (%),[10],78%
same,Population Normal (%),[10],98%
same,Population Pyknosed Nuclei (%),[10],6%
same,Population Tubulin-Different-Phenotype (%),[10],9%
same,Total Cell Count,[10],832
same,Population Apoptotic (%),[11],20%
same,Population Fragmented Nuclei (%),[11],16%
same,Population Healthy Nuclei (%),[11],77%
same,Population Hoechst High Intensity Objects (%),[11],1%
same,Population Membrane Permeable-Phenotype (%),[11],1%
same,Population Mitochondria Different-Phenotype (%),[11],32%
same,Population Mitotic Cells (%),[11],79%
same,Population Normal (%),[11],98%
same,Population Pyknosed Nuclei (%),[11],6%
same,Population Tubulin-Different-Phenotype (%),[11],16%
same,Total Cell Count,[11],772
same,Population Apoptotic (%),[12],35%
same,Population Healthy Nuclei (%),[12],75%
same,Population Hoechst High Intensity Objects (%),[12],3%
same,Population Membrane Permeable-Phenotype (%),[12],0%
same,Population Mitochondria Different-Phenotype (%),[12],31%
same,Population Mitotic Cells (%),[12],64%
same,Population Normal (%),[12],96%
same,Population Pyknosed Nuclei (%),[12],7%
same,Population Tubulin-Different-Phenotype (%),[12],15%
same,Total Cell Count,[12],528
